# High-throughput results as filed in PubChem.
# Only a selection was taken, and hits are over-represented in it overall.
# H69AR inhibit: proliferation blockers of H69AR lung cancer cells, primary screen, cell-based, human, 86K library; H69AR lung tumor viability, ATP luminescence, 72 h; stronger effect = lower value; viability, % at 10 µM; 6% of 85,000 active; AID 598, 2007;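 active means viability at or below 40%; inactive means viability above 40%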;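 further: multidrug resistant small cell line overexpressing MRP-1 efflux transporter; 100% = mean luminescence of untreated control wells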
# HUVEC prolif 384: inhibitors of HUVEC proliferation, primary screen, cell-based, 384-well; 1.1% of 86,000 active; viability, % at 10 µM (by protocol); CellTiter-Glo luminescence, 72 h; stronger effect = lower value; AID 648, 2007;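 active means viability at or below 30%; inactive means viability above 30%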;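 further: 100% = median luminescence of DMSO-only cell control wells on each plate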
# HCT116 bCat-KO: primary screen for growth suppressors in beta-catenin knockout HCT116 cells (colon tumor, human). HCT116 beta-catenin knockout viability, CellTiter-Glo, 60 h; stronger effect = lower value. viability, % at 10 µM. 1.5% of 140,000 active. AID 818, 2007;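 active means viability at or under a set limit, the compound median less 4 SD, cut at about 6% in these data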;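 further: 0% = Hyamine 1622 control at 20 µM and 100% = untreated cell control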
# PTEN del growth: growth suppression of PTEN-null HCT116, primary screen, cell-based, CellTiter-Glo; HCT116 PTEN-null viability, 60 h; stronger effect = lower value; viability, % at 10 µM; 1.2% of 140,000 active;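 active means viability at or below a set limit, 4 SD under the median of all tested compounds, cut at about 3.7% in these data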;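 further: PTEN knockout HCT116 line with beta catenin targeted HCT116 as companion control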
# Lung fibro prol: antiproliferative effect on LL 47 fibroblasts – human, LL 47 cells, CellTiter-Glo luminescence, primary screen. LL 47 human lung fibroblast viability, ATP luminescence; stronger effect = lower value. viability, % at 10 µM. 1.1% of 85,000 active;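 active means viability at or below 50% in the single dose screen; inactive means viability above 50%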;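 further: compound exposure lasted 72 h before the ATP readout; 100% = median luminescence of untreated cell-only wells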
#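 Material: Human LL 47 lung fibroblast cells | Input: 1,150 cells/well | Buffer or medium: IMEM plus 15% FBS | Compound dosing: 0.1% DMSO in all compound wells | Times: Overnight cell rest, 72 h compound treatment at 37 °C | Signal: CellTiter-Glo luminescence measuring cellular ATP | Measure: % viability versus median cells-only luminescence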
# The depositor's hits bear a star; · = no result shown.
SMILES,H69AR inhibit,HUVEC prolif 384,HCT116 bCat-KO,PTEN del growth,Lung fibro prol
Cc1cc(-c2csc(N)n2)c(C)n1CCc1ccccc1,40*,42,93,95,89
Cc1ccc(S(=O)(=O)C(C)C(=O)c2ccc3c(c2)OCCO3)cc1 (configuration not stated),95,102,101,102,99
CCN1CCCC1CNC(=O)c1nn(-c2ccc(C)cc2)c(=O)c2c1c1ccccc1n2C (configuration not stated),48,25*,·,·,46*
Cc1[nH]nc2c1C(c1ccc(-c3ccccc3C#N)o1)C(C#N)=C(N)O2 (configuration not stated),1.6*,31,68,75,74
N=c1n(CCO)c2ccccc2n1CCOc1ccc(Cl)cc1Cl,20*,2.1*,1.7*,1.6*,58
Cc1cccc(NC(=O)Cn2cnc3ccccc3c2=O)c1C,97,95,98,90,96
Cc1cc(C)c2c(CN3CCN(Cc4ccc5c(c4)OCO5)CC3)cc(=O)oc2c1C,33*,39,79,76,90
CCCCCCCCC/C(=N\O)c1ccccn1,80,5.4*,3.4*,7,36*
C=CCNc1nc(N2CCCC2)nc2ccccc12,61,91,46,39,90
CC1CCN(S(=O)(=O)c2ccc3c(c2)CCN3C(=O)CCC(=O)O)CC1,91,90,102,100,103
COc1ccc(S(=O)(=O)Nc2cc3c(C(C)=O)c(C)oc3c3ccccc23)cc1,25*,37,19,19,51
CCOC(=O)c1cc2c(=O)n3cccc(C)c3nc2n(Cc2ccco2)c1=NC(=O)c1ccccc1,25*,79,35,57,96
O=C(Nc1ccc2oc(-c3ccccc3Cl)nc2c1)c1ncn[nH]1,96,92,88,99,90
O=C1CSC(c2ccccn2)N1Cc1cn2ccccc2n1 (configuration not stated),94,100,79,79,14*
COC(=O)C1=C(C)N(c2cc(Cl)cc(Cl)c2)C(=O)C1,3.6*,81,66,65,70
COc1ccccc1C(=O)N1CCN(c2cccc(Cl)c2)CC1,58,50,11,12,46*
Cc1nnc(SCc2ccccc2F)n1NCc1cccs1,91,95,90,95,98
CCCCCN1CSC(=S)N(Cc2ccccc2)C1,·,·,5.6*,3.3*,·
O=C(CCC(=O)Nc1ccccc1)NNC(=O)COc1ccccc1,·,·,89,94,·
Cn1c(CCNC(=O)c2cccs2)nnc1SCC(=O)Nc1nc(-c2ccccc2)cs1,83,81,97,91,101
Cc1c(-c2ccccc2)oc2c(C(=O)OCC(=O)Nc3ccc(C(N)=O)cc3)cccc2c1=O,·,·,101,105,·
CC(=O)Oc1c(C)cc(O)c2ccccc12,0.5*,105,35,37,104
COc1ccc2cc(CN(CCc3ccccc3)Cc3nnnn3CC3CCCO3)c(=O)[nH]c2c1 (configuration not stated),61,96,80,78,97
Cc1ccc(-c2nn3c(-c4ccco4)nnc3c3ccccc23)cc1S(=O)(=O)NCC1CCCO1 (configuration not stated),16*,72,69,45,89
COc1ccc(C(=O)CSc2nnc(CN3CCCC3)n2-c2ccc(F)cc2)c(OC)c1,·,·,86,87,·
C#CCSc1nnc(CSc2nc3ccccc3s2)n1-c1ccccc1,3.0*,80,81,83,89
CCOC(=O)NC(NC(=O)OCC)C(=O)c1ccc(F)cc1,·,·,95,95,·
Cc1ccc(Sc2ccc([N+](=O)[O-])cc2[N+](=O)[O-])nc1,·,·,56,64,·
NC(N)=N/N=C/c1ccc(OCc2ccccc2Cl)cc1,·,·,0.9*,0.9*,·
CCN(CC)c1ccc(-c2nn3c(-c4ccccc4OC)nnc3s2)cc1,12*,12*,3.3*,2.1*,38*
